# Reference: ChEMBL document CHEMBL4619791, “3-Difluoroalkyl Quaternary Oxindoles Inhibit Macrophage Pyroptosis by Blocking Inflammasome Recruitment of Caspase-1” (ACS Med Chem Lett, 2020)
# Tested on: BMDM
# Experiment: Inhibition of pyroptosis in LPS-primed C57BL/6 mouse primary BMDM assessed as reduction in nigericin-induced cell death by Alamar blue assay
# Type: functional, cell-based
# Procedure, shortened: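 Primary murine macrophages primed with LPS and stimulated with nigericin across a dose range. IL-1β release, LDH release and Alamar blue measured. Means ± SE, ≥3 experimental replicates.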
smiles,measurement,value
CCOC(CN1C(=O)C(NC(=O)Nc2ccc(C)cc2)(C(F)(F)C(=O)Nc2ccc(C)cc2)c2ccccc21)OCC (stereo unspecified),inhibition,Dose-dependent effect
